How the values were obtained:
[1] = Apparent volume of distribution with respect to the bioavailability in healthy human at 40 mg, po administered as two 20 mg immediate release tablets daily for 3 days during 10 hrs overnight fasting state measured after 1 day; assay type: ADME, organism-based; conditions: in vivo, read-out: Vc/F
How it was run: (§1)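 Healthy Caucasian males took 40 mg (2×20-mg IR tablets) or 80 mg (4 tablets) orally daily for 3 days after a 10-h fast. Plasma parent drug was measured by LC/MS-MS from predose to 14 h after the first and third doses. Noncompartmental analysis: AUC by log-linear trapezoid extrapolated via kel, CL/F = dose/AUC, V/F = CL/F÷kel, geometric means.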

[2] = Mean residence time in healthy human at 80 mg, po administered as four 20 mg immediate release tablets daily for 3 days during 10 hrs overnight fasting state measured after 1 day; assay type: ADME, organism-based; conditions: in vivo
How it was run: (§2)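 Healthy Caucasian males took tablets once daily for 3 days with 240 ml water after a 10-h fast. Heparinised blood was drawn predose and at 0.25–14 h after the first and last doses. Plasma parent drug and metabolites M1–M3 were measured by LC/MS-MS (MRM, deuterated internal standard). Noncompartmental analysis gave Cmax observed, t1/2 = 0.693/kel and MRT = AUMC/AUC. Values are geometric means.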

[3] = Half life in healthy human plasma at 30 mg, po administered as single ascending doses as solution during 10 hrs overnight fasting state; assay type: ADME, organism-based
How it was run: (§3)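 Healthy Caucasian male volunteers, single oral dose with 240 ml water after a 10-h overnight fast. Heparinised venous blood was drawn predose and at 0.25–14 h. Plasma was stored frozen. Parent drug and metabolites M1–M3 were measured by LC/MS-MS (MRM, deuterated internal standard). Noncompartmental analysis gave Cmax observed, t1/2 = 0.693/kel (terminal regression) and MRT = AUMC/AUC. Values are geometric means.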

Plasma = experiment: Ratio of Cmax in healthy human plasma at 40 mg, po administered as two 20 mg immediate release tablets daily for 3 days during 10 hrs overnight fasting state measured after 1 day to Cmax in healthy human plasma at 40 mg, po administered as two 20 mg immediate release tablets daily for 3 days during 10 hrs overnight fasting state measured after 3 day; assay type: ADME, organism-based; conditions: in vivo
How it was run: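 Healthy Caucasian men took tablets daily for 3 days with 240 ml water after 10-h fast. Plasma sampled 0.25–14 h after first and last doses, artemisone measured by LC/MS-MS. Accumulation ratio is Cmax or AUC0-∞ after last dose divided by that after first dose. Noncompartmental analysis, geometric means with 95% CI.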

[4] = Tmax in healthy human plasma at 40 mg, po administered as two 20 mg immediate release tablets daily for 3 days during 10 hrs overnight fasting state measured after 1 day; assay type: ADME, organism-based
How it was run: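 Healthy Caucasian men (8 active, 4 placebo per dose) dosed with tablets daily for 3 days after 10-h fast. Lithium-heparin plasma sampled predose and 0.25–14 h after day-1 and day-3 doses, stored frozen. Parent and M1–M3 quantified by LC/MS-MS in positive-ion MRM. Tmax taken directly from observed individual data.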

[5] = Apparent oral clearance in healthy human at 20 mg, po administered as single ascending doses as solution during 10 hrs overnight fasting state; assay type: ADME, organism-based; conditions: in vivo
How it was run: (§4)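 Single ascending oral doses in healthy Caucasian men, given fasted (10-h overnight) with 240 ml water: 10, 20, 30 or 40 mg as oral solution, or 80 mg as IR tablets. Parent plasma levels by LC/MS-MS over 0.25–14 h. Noncompartmental analysis: kel by terminal-phase least-squares regression, AUC extrapolated to infinity, CL/F = dose/AUC, V/F = CL/F÷kel.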

[6] = Mean residence time in healthy human at 10 mg, po administered as single ascending doses as solution during 10 hrs overnight fasting state; assay type: ADME, organism-based; conditions: in vivo; how it was run: as §3
[7] = Tmax in healthy human plasma at 40 mg, po administered as single ascending doses as solution during 10 hrs overnight fasting state; assay type: ADME, organism-based
How it was run: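 Healthy Caucasian male volunteers, randomized within each dose group against placebo, given a single oral solution with 240 ml water after a 10-h overnight fast. Plasma sampled predose and at 0.25–14 h, quantified by LC/MS-MS (MRM, deuterated internal standard). Tmax read directly from individual noncompartmental concentration–time data.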

[8] = Apparent oral clearance in healthy human at 40 mg, po administered as two 20 mg immediate release tablets daily for 3 days during 10 hrs overnight fasting state measured after 1 day; assay type: ADME, organism-based; conditions: in vivo; how it was run: as §1
[9] = Apparent oral clearance in healthy human at 40 mg, po administered as two 20 mg immediate release tablets daily for 3 days during 10 hrs overnight fasting state measured after 3 day; assay type: ADME, organism-based; conditions: in vivo; how it was run: as §1
[10] = Cmax in healthy human plasma at 40 mg, po administered as two 20 mg immediate release tablets daily for 3 days during 10 hrs overnight fasting state measured after 3 day; assay type: ADME, organism-based; set-up: dose 40 mg, route oral; how it was run: as §2
[11] = Cmax in healthy human plasma at 80 mg, po administered as single immediate release tablets during 10 hrs overnight fasting state; assay type: ADME, organism-based; set-up: dose 80 mg, route oral; how it was run: as §3
[12] = Apparent volume of distribution with respect to the bioavailability in healthy human at 10 mg, po administered as single ascending doses as solution during 10 hrs overnight fasting state; assay type: ADME, organism-based; conditions: in vivo, read-out: Vc/F; how it was run: as §4
[13] = AUC in healthy human plasma at 80 mg, po administered as four 20 mg immediate release tablets daily for 3 days during 10 hrs overnight fasting state measured after 1 day; assay type: ADME, organism-based; set-up: dose 80 mg, time < 10 hr, route oral; how it was run: as §1
[14] = Half life in healthy human plasma at 80 mg, po administered as four 20 mg immediate release tablets daily for 3 days during 10 hrs overnight fasting state measured after 1 day; assay type: ADME, organism-based; how it was run: as §2
Homo sapiens [15] = experiment: Toxicity in healthy human assessed as increase in alanine aminotransferase level at 80 mg, po administered daily for 3 days as four 20-mg immediate-release tablets during 10 hrs overnight fasting state measured after 24 hrs last post treatment; assay type: organism-based; conditions: in vivo
[16] = AUC in healthy human plasma at 80 mg, po administered as four 20 mg immediate release tablets daily for 3 days during 10 hrs overnight fasting state measured after 3 day; assay type: ADME, organism-based; set-up: time < 10 hr, dose 80 mg, route oral; how it was run: as §1
Homo sapiens [17] = experiment: Toxicity in healthy human assessed as occurrence of clinically relevant changes in vital signs at 40 mg, po administered daily for 3 days as two 20-mg immediate-release tablets during 10 hrs overnight fasting state; assay type: organism-based; conditions: in vivo
How it was run: (§5)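 Healthy Caucasian men received single ascending doses (10–40 mg solution, 80 mg tablets) or 3-day daily tablet courses, all fasting, with randomized placebo controls. Supine blood pressure, heart rate and resting 12-lead ECG were recorded before and after dosing.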

[18] = Cmax in healthy human plasma at 80 mg, po administered as four 20 mg immediate release tablets daily for 3 days during 10 hrs overnight fasting state measured after 3 day; assay type: ADME, organism-based; set-up: dose 80 mg, route oral; how it was run: as §2
Homo sapiens [19] = experiment: Toxicity in healthy human assessed as occurrence of changes in electrocardiogram parameters at 80 mg, po administered daily for 3 days as four 20-mg immediate-release tablets during 10 hrs overnight fasting state; assay type: organism-based; conditions: in vivo; how it was run: as §5
[20] = Half life in healthy human plasma at 80 mg, po administered as four 20 mg immediate release tablets daily for 3 days during 10 hrs overnight fasting state measured after 3 day; assay type: ADME, organism-based; how it was run: as §2
[21] = Mean residence time in healthy human at 40 mg, po administered as two 20 mg immediate release tablets daily for 3 days during 10 hrs overnight fasting state measured after 1 day; assay type: ADME, organism-based; conditions: in vivo; how it was run: as §2
[22] = Apparent oral clearance in healthy human at 80 mg, po administered as four 20 mg immediate release tablets daily for 3 days during 10 hrs overnight fasting state measured after 1 day; assay type: ADME, organism-based; conditions: in vivo; how it was run: as §1
[23] = Apparent volume of distribution with respect to the bioavailability in healthy human at 40 mg, po administered as single ascending doses as solution during 10 hrs overnight fasting state; assay type: ADME, organism-based; conditions: in vivo, read-out: Vc/F; how it was run: as §4
[24] = Cmax in healthy human plasma at 30 mg, po administered as single ascending doses as solution during 10 hrs overnight fasting state; assay type: ADME, organism-based; set-up: dose 30 mg, route oral; how it was run: as §3

Question: With `C[C@H]1[C@H](N2CCS(=O)(=O)CC2)O[C@@H]2O[C@@]3(C)CC[C@H]4[C@H](C)CC[C@@H]1[C@@]24OO3` [ARTEMIFONE] as the molecule, how does the Vd/F [1] read?
Answer: 12.8 L/kg

Question: And the MRT [2]?
Answer: 3.3 h

Question: What about the half-life [3] of the same molecule?
Answer: 3.14 h

Question: And the Ratio (Plasma)?
Answer: 98.5%

Question: And the Tmax [4]?
Answer: 1.5 h

Question: And the CL/F [5]?
Answer: 5080 mL/min

Question: What about the MRT [6] of the same molecule?
Answer: 0.98 h

Question: And the Tmax [7]?
Answer: 0.625 h

Question: And the CL/F [8]?
Answer: 3630 mL/min

Question: And the CL/F [9]?
Answer: 3500 mL/min

Question: And the Cmax [10]?
Answer: 95 ng/mL

Question: What about the Cmax [11] of the same molecule?
Answer: 140 ng/mL

Question: What about the Vd/F [12] of the same molecule?
Answer: 8.93 L/kg

Question: And the AUC at 10 h [13]?
Answer: 343 ng·h/mL

Question: And the half-life [14]?
Answer: 2.97 h

Question: And the Activity (Homo sapiens [15])?
Answer: Non-toxic

Question: What about the AUC at 10 h [16] of the same molecule?
Answer: 337 ng·h/mL

Question: And the Activity (Homo sapiens [17])?
Answer: Non-toxic

Question: What about the Cmax [18] of the same molecule?
Answer: 130 ng/mL

Question: And the Activity (Homo sapiens [19])?
Answer: Non-toxic

Question: And the half-life [20]?
Answer: 3.07 h

Question: And the MRT [21]?
Answer: 2.91 h

Question: And the CL/F [22]?
Answer: 3880 mL/min

Question: What about the Vd/F [23] of the same molecule?
Answer: 22.2 L/kg

Question: And the Cmax [24]?
Answer: 50.5 ng/mL

From ChEMBL document CHEMBL1671864, “First assessment in humans of the safety, tolerability, pharmacokinetics, and ex vivo pharmacodynamic antimalarial activity of the new artemisinin derivative artemisone” (Antimicrob Agents Chemother, 2008)
